Source: PubChem BioAssay (several laboratories)
Shown are actives, neighbours in structure and some others; about 1.1% of the full set was active somewhere.
Diaph inh CS: inhibits diaphorase or chemically oxidizes, flagging diaphorase assay artifacts; actives 0.69% (n = 190,000); inhibition, % at 20 µM; diaphorase resazurin-to-resorufin fluorescence, NADH, 16 min; bacterial (C. kluyveri) enzyme, not human;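 active = primary screen inhibition at 20 µM above a set limit, cut at about 50% in these data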;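 note: plate controls were DMSO with full reaction for no effect and wells lacking NADH for full effect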
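Test system: bacterial diaphorase enzyme (C. kluyveri); Quantity: 0.14 U/mL diaphorase, enzyme working solution; Times: reaction incubation of 16 min at room temperature; Measured by: fluorescence of resorufin formed from resazurin, Ex 544/Em 590 nm; Benchmarks: positive control minus NADH, DMSO neutral control.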
DTT redox prof: compounds producing H2O2 with reducing agent – biochemical, NIH compound library profiling, artefact control for MLSCN library redox annotation, primary screen | activation, % at 10 µM | actives 0.03% (n = 200,000) | DTT-dependent redox cycling H2O2, phenol red/HRP absorbance; 100% = 100 µM peroxide control, 0% = buffer;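 active = activation of at least 50% relative to the plate's high and low controls in the primary single-dose screen; inactive = activation below 50%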;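 note: compound incubated with DTT at 0.8 mM final as the reducing agent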
G6PDH CS: inhibits Leuconostoc G6PDH, flagging false hits in G6PDH-based assays; Purified L. mesenteroides G6PDH, diaphorase/resazurin coupled fluorescence, 45 min; inhibition, % at 5 µM; actives 0.12% (n = 200,000); in the data active = inhibition above about 50%
PMI activator: activators of human phosphomannose isomerase | P34949 | purified human PMI, coupled resazurin fluorescence, 20 min; stronger effect = higher value; 1 = vehicle control, 0 substrate-free wells | activation factor at 20 µM | actives 0.005% (n = 190,000);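 active = activation factor of 2 or more at 20 µM, relative to plate controls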
Target sequence (P34949 whole entry, looked up): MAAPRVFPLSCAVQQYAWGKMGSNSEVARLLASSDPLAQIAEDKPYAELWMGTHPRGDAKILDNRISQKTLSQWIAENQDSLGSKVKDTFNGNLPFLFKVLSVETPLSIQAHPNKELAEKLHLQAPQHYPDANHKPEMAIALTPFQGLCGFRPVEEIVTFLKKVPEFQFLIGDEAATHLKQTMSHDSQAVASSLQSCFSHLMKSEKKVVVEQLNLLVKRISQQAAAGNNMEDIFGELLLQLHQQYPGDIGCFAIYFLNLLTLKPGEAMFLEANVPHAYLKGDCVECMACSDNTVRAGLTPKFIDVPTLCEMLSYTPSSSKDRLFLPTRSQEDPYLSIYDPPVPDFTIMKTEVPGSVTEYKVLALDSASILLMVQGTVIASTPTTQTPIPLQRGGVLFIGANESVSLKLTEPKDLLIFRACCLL
PMI act satM6P: activators of human phosphomannose isomerase at near-saturating mannose 6-phosphate; coupled PMI enzyme assay, resazurin fluorescence, 20 min; stronger effect = higher value; 1 = untreated enzyme, 0 = substrate-free blank; activation factor at 20 µM; actives 0.34% (n = 190,000); P34949;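 active = activation factor of 2 or more at 20 µM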
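Test system: human phosphomannose isomerase with PGI, G6PDH, diaphorase coupling enzymes; Amount: PMI at 15 ng/mL final; Reagent: Mannose-6-phosphate 1.0 mM (near-saturating) plus 0.22 mM NADP+; Timing: 20 min, room temperature; Technique: resorufin fluorescence at Ex 544/Em 590 nm; Dosing: 20 µM single dose.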
Diaphorase act: counter-screen for diaphorase-based assays: diaphorase activators and chemical reducers; AID 1229; activation factor at 20 µM; Diaphorase/resazurin coupled assay, resorufin fluorescence, 16 min; stronger effect = higher value; 1 = vehicle wells, 0 = NADH-free wells; actives 0.005% (n = 190,000);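 active = diaphorase activity raised at least twofold by the compound at 20 µM; inactive = activation factor below 2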
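Test system: Clostridium kluyveri diaphorase, purified enzyme. Buffer or medium: 50 mM HEPES pH 7.4 buffer plus MgCl2 and Tween 20. Also added: 0.114 mM NADH and 0.1 mM resazurin, final amounts. Dosing: compound 20 µM once, DMSO 1%. Schedule: 16 min enzyme reaction, ambient temperature. Detection: fluorescence of resorufin, 544 nm excitation, 590 nm emission.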
* marks the source's active call; other numbers are inactive results.

SMILES	Diaph inh CS	DTT redox prof	G6PDH CS	PMI activator	PMI act satM6P	Diaphorase act
Cc1ccc(C2=NC(=O)/C(=C/c3cc(O)c(O)c(Br)c3)S2)cc1	81*	0	4	0.2	0.5	0.2
Nc1ccc2nn(-c3cccc4ccccc34)nc2c1	41	2	47	0.6	0.4	0.6
CCn1c(C)c(C(C)=O)c(N2CCN(c3ccc(F)cc3)CC2)nc1=S	27	-3	11	1.1	1.1	0.7
CN(Cc1cc([N+](=O)[O-])c2cccnc2c1O)C1CCCCC1	22	0	20	0.8	0.5	0.8
O=[N+]([O-])c1ccccc1SN(Cc1ccccc1)c1ccccn1	25	2	13	1.1	1	0.7
CC(C)C(=O)N(c1cc2sc(=O)oc2c2ccccc12)S(=O)(=O)c1cccs1	61*	0	10	0.6	0.8	0.4
COc1ccccc1N1CSC2=C(C#N)C(c3ccc(SC)cc3)CC(=O)N2C1 (stereo unspecified)	65*	-1	35	1.3	0.9	0.4
Cc1cc(Cl)ccc1NC(=S)Nc1cccnc1	8	3	2	1	1	0.9
CCOC(=O)C1=C(C)NC(=O)C1CC(=O)Nc1ccccc1 (stereo unspecified)	-35	1	12	2.1*	3*	1.4
Cc1cc2cc(CNC(=S)NC3CCCCC3)ccc2n1C	9	-1	1	1	0.9	0.9
Cc1ccccc1-c1cc2c(nn1)-c1ccccc1C2=O	65*	0	53*	2*	2.5*	0.4
COc1ccc(OC)c(C2CC(=O)N3CN(c4cccc(Cl)c4)CSC3=C2C#N)c1 (stereo unspecified)	46	0	7	0.8	0.7	0.5
Cc1ccc2sc(C)[n+](CCC(C)S(=O)(=O)[O-])c2c1 (stereo unspecified)	11	0	-7	1	1.1	0.9
O=C(CCn1c(=O)oc2ccccc21)N(Cc1ccccc1)c1ccccc1	69*	1	7	0.9	0.9	0.3
CCN=C(N/N=C/c1ccc([N+](=O)[O-])cc1)SC	11	-3	3	1.2	2.1*	0.9
CCc1cccc2c(C(=O)C(F)(F)F)cn(CC(=O)N3CCOCC3)c12	10	-1	17	0.9	0.9	0.9
CC(=O)Nc1ccc(CN2CCN(CCc3ccccc3)C(CCO)C2)cc1 (stereo unspecified)	14	1	12	0.8	0.9	0.9
O=C(Cc1ccccc1)N/N=C/c1ccc2cccc(O)c2n1	15	0	56*	0.9	0.6	0.8
CC(NCC(O)COCCC12CC3CC(CC(C3)C1)C2)c1ccccc1 (stereo unspecified)	-11	0	8	1	1.1	1.1
CSCCC1Nc2ccc(S(=O)(=O)N3CCOCC3)cc2NC1=O (stereo unspecified)	8	0	2	1.9	2.6*	0.9
Cc1ccc(C#CC[N+]2(CC#Cc3ccc(C)cc3)CCCCC2)cc1	-10	0	-30	1.1	1.2	1.1
CCCCN(CC)C(=O)CSc1nc2c(sc(=S)n2-c2ccc(OCC)cc2)c(=O)[nH]1	72*	0	3	1.1	1.1	0.3
COCCCNCC(O)C(F)(F)F (stereo unspecified)	19	-2	-2	1.1	1	0.8
Clc1ncnc2scc(-c3ccccc3)c12	7	-3	-5	1	1	0.9
CCC(C)NC(=S)N1CCN(C)CC1 (stereo unspecified)	13	-1	2	1	1	0.9
COc1ccccc1N1C(=N)S/C(=C\c2ccc(-c3ccccc3C(=O)O)o2)C1=O	34	0	2	1.4	1.4	0.7
S=C(Nc1cccnc1)Nc1cccc2cnccc12	62*	0	41	0.5	1	0.4
